This is an account of results in paper PMC8884033 (Journal of medicinal chemistry, 2021).

The IC50 is the concentration at which inhibition is half-maximal. For orientation: Papp means a coefficient for how fast a substance crosses the barrier. Higher therefore signals fast passage. As a reminder, the clearance is the volume of plasma or blood freed of the substance per unit of time. Low readings indicate a low capacity for elimination, high ones a high capacity for elimination. One may read the half-life as the time needed for the level to fall by half in the phase considered. A lower half-life goes with fast loss.

Some results are limits rather than exact numbers.

In series [1] the target is T1, recombinant human GALK1 (Homo sapiens, UniProt P51570). The conditions noted are these: read-out: IC50 against human recombinant GALK1; previously reported lead; cited from earlier work.
In series [2] the test system is Fibroblasts derived from GALT-deficient patients. To be noted: primary fibroblast cells from patients with classic galactosemia; cited from earlier work.
For series [3], the system named is GALK2. The conditions noted are these: cited from earlier work.
Series [4] has as its target T2, mouse recombinant GALK1 (Mus musculus, UniProt Q9R0N0). To be noted: read-out: IC50 against mouse recombinant GALK1; previously reported lead; cited from earlier work.
Series [5] has as its system other kinases. Briefly: KINOMEScan screen. The series is classed as binding. To be noted: KINOMEScan at 10 μM.
Series [6] deals with T1, recombinant human GALK1. The series can be described thus: GALK1 biochemical assay. The conditions noted are these: for fold improvement in potency compared to compound 2: ratio of GALK1 IC50 vs 2.
The nature of series [7]: Parallel artificial membrane permeability assay. It is filed as in vitro ADME. The conditions noted are these: pH 7.4. The method, boiled down:
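Stirred double-sink PAMPA with a lipid/dodecane membrane designed to model GI passive permeability. Donor and acceptor both at pH 7.4. Test compound from 10 mM DMSO stock, diluted to 0.05 mM in pH 7.4 buffer (0.5% DMSO final). Permeation ran 30 min at room temperature with donor stirring. Donor and acceptor concentrations read by UV plate reader.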

A short description of series [8]: Mouse pharmacokinetic studies. The series is classed as in vivo, CD1 mice. The method, boiled down:
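Fed CD1 mice, 6–8 weeks old, ~25–30 g. Given single IP (50 mpk), PO (30 mpk) or IV doses as solutions in 5% NMP/25% PEG 300/70% of 15% w/w Kolliphor HS 15 in water (5, 3 and 0.6 mg/mL for IP, PO and IV). Heart-puncture blood taken into heparin-Na from 3 mice per time, 5 min–24 h. Plasma analysed by LC/MS/MS. Once-daily cageside observations.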

The test system of series [9] is Fibroblasts derived from GALT-deficient patients. Briefly: Cellular Gal-1P accumulation assay after galactose challenge. The conditions noted are these: at 3 μM, patient fibroblasts. The series is classed as cell-based, human. The method, boiled down: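 GALT-deficient patient fibroblasts kept in galactose-free DMEM with 10% FBS. Inhibitor added at set concentrations for 2 to 4 h at 37 °C. Galactose then added to 0.05% for a 4 h challenge. Cells PBS-washed twice and lysed in ice-cold hypotonic buffer (25 mM Tris-HCl pH 7.4, 25 mM NaCl, 0.5 mM EDTA, protease inhibitors). Lysate needle-sheared, then spun 16,000g for 20 min at 4 °C. Gal-1P measured by alkaline phosphatase-coupled method and normalized to protein.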

Series [10] addresses T2, mouse recombinant GALK1. The series can be described thus: GALK1 biochemical assay, mouse enzyme.
Series [11] can be described thus: Human liver microsome stability. It is filed as in vitro ADME. To be noted: liver microsomes, pH 7.4. In general terms: Microsomes from liver hold many membrane-bound enzymes, among them those of drug oxidation.
[12] abbreviates: male, CD1, mouse, plasma, iv, 3 mg/kg.

T1 sequence (P51570 whole entry): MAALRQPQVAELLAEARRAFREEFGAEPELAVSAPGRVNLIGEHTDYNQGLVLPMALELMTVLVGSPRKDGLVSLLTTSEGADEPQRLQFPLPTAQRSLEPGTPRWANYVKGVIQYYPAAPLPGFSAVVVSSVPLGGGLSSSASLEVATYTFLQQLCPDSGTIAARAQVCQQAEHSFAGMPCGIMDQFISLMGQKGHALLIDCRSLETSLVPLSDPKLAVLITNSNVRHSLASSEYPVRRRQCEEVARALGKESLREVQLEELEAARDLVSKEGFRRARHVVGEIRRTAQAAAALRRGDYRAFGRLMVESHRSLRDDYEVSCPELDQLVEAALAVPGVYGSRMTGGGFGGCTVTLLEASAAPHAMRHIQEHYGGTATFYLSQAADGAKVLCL
T2 sequence (Q9R0N0 whole entry): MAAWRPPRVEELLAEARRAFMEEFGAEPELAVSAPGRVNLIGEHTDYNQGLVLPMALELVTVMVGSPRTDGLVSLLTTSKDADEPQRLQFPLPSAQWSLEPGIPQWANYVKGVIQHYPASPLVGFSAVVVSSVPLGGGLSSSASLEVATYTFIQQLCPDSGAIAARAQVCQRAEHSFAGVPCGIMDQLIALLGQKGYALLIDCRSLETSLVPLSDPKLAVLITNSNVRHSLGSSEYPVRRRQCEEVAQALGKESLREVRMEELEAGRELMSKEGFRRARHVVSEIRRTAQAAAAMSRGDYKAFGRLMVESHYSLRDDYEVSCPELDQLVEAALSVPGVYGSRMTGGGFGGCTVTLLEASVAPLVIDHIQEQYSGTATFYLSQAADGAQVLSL

As to `O=C1CCCC2=C1C(c1[nH]ncc1Cl)N=C(Nc1nc3ccccc3o1)N2` (centres unmarked) [Compound 1], the half-maximal inhibitory concentration (IC50) in series [1] is 7.69 µM; in [4] it was 13.7 µM. The “effect on gal-1P levels” value in series [2] was “lowered gal-1P levels”. For the same molecule, the “activity against GALK2” value in series [3] was “inactive”. Also, the “cross-reactivity against other kinases” value in series [5] is listed as “negligible cross-reactivity”.

Regarding `CC1=C(C(=O)Nc2cccc(C(=O)O)c2)C(c2ccccc2Cl)N=C(Nc2nc3ccccc3o2)N1` (centres unmarked) [Compound 15, 3-(2-(Benzo[d]oxazol-2-ylamino)-4-(2-chlorophenyl)-6-methyl-1,4-dihydropyrimidine-5-carboxamido)benzoic Acid], in series [6], the “fold improvement in potency compared to compound 2” value (“fold improvement in potency” for short) is over 5 fold.

With `CC1=C(C(=O)Nc2ccc(C(=O)O)cc2)C(c2ccccc2Cl)N=C(Nc2nc3ccccc3o2)N1` (centres unmarked) [Compound 16, 4-(2-(Benzo[d]oxazol-2-ylamino)-4-(2-chlorophenyl)-6-methyl-1,4-dihydropyrimidine-5-carboxamido)benzoic Acid], the “fold improvement in potency” value in series [6] is over 5 fold.

For `CC1=C(C(=O)NCc2ccc(C(=O)O)cc2)C(c2ccccc2Cl)N=C(Nc2nc3ccccc3o2)N1` (centres unmarked) [Compound 25, 4-((2-(Benzo[d]oxazol-2-ylamino)-4-(2-chlorophenyl)-6-methyl-1,4-dihydropyrimidine-5-carboxamido)methyl)benzoic Acid], the “fold better than 24” value in [6] (GALK1 IC50 vs 24) is on record as 2 fold.

Turning to `CC1=C(C(=O)NCc2cn(C)cn2)C(c2ccccc2Cl)N=C(Nc2nc3ccccc3o2)N1` (centres unmarked) [Compound 32, 2-(Benzo[d]oxazol-2-ylamino)-4-(2-chlorophenyl)-6-methyl-N-((1-methyl-1H-imidazol-4-yl)methyl)-1,4-dihydropyrimidine-5-carboxamide], the “fold improvement in potency” value in series [6] was 7–9 fold.

Take `CC1=C(C(=O)NCc2cnn(C)c2)C(c2ccccc2Cl)N=C(Nc2nc3ccccc3o2)N1` (centres unmarked) [Compound 33, 2-(Benzo[d]oxazol-2-ylamino)-4-(2-chlorophenyl)-6-methyl-N-((1-methyl-1H-pyrazol-4-yl)methyl)-1,4-dihydropyrimidine-5-carboxamide]: the “fold improvement in potency” value in series [6] is given as 7–9 fold.

Take `CC1=C(C(=O)Nc2cc(C(=O)O)ccn2)C(c2ccccc2Cl)N=C(Nc2nc3ccccc3o2)N1` (centres unmarked) [Compound 35, 2-(2-(Benzo[d]oxazol-2-ylamino)-4-(2-chlorophenyl)-6-methyl-1,4-dihydropyrimidine-5-carboxamido)isonicotinic Acid]: the “fold improvement in potency” value in series [6] came out at 10 fold.

With `CC1=C(C(=O)Nc2cc(C(=O)O)ccn2)C(c2ccccc2Cl)N=C(Nc2nc3ccc(F)cc3o2)N1` (centres unmarked) [Compound 38, 2-(4-(2-Chlorophenyl)-2-((6-fluorobenzo[d]oxazol-2-yl)amino)-6-methyl-1,4-dihydropyrimidine-5-carboxamido)isonicotinic Acid], the “biochemical potency against GALK1” value in series [6] is “submicromolar”.

In the case of `CC1=C(C(=O)Nc2cc(C(=O)O)ccn2)C(c2ccccc2Cl)N=C(Nc2nc3cccc(N)c3o2)N1` (centres unmarked) [Compound 53, 2-(2-((7-Aminobenzo[d]oxazol-2-yl)amino)-4-(2-chlorophenyl)-6-methyl-1,4-dihydropyrimidine-5-carboxamido)isonicotinic Acid], in [6], the “biochemical potency against GALK1” value was “submicromolar”. Moreover, in series [6] (ratio of GALK1 IC50 vs 35), the “fold potency improvement over 35” value was determined as 5 fold.

`CC1=C(C(=O)NCc2cnn(C)c2)C(c2ccc(C)cc2Cl)N=C(Nc2nc3cccc(N)c3o2)N1` (centres unmarked) [Compound 67, 2-((7-aminobenzo[d]oxazol-2-yl)amino)-4-(2-chloro-4-methylphenyl)-6-methyl-N-((1-methyl-1H-pyrazol-4-yl)methyl)-1,4-dihydropyrimidine-5-carboxamide]: the Papp at 30 min, 0.05 mM in [7] (PAMPA) came to 315 ×10⁻⁶ cm/s.

`CC1=C(C(=O)NCc2cnn(C)c2)C(c2ccc(C)cc2Cl)N=C(Nc2nc3ccc(F)c(N)c3o2)N1` (centres unmarked) [Compound 68, 2-((7-Amino-6-fluorobenzo[d]oxazol-2-yl)amino)-4-(2-chloro-4-methylphenyl)-6-methyl-N-((1-methyl-1H-pyrazol-4-yl)methyl)-1,4-dihydropyrimidine-5-carboxamide]: in [7], the PAMPA was 485 10^−6 cm/s. The “time up to which plasma concentrations stay above 1 μM” value in series [8] (IP, single 50 mg/kg dose) is reported as ~ 7 h. Besides, in [8] (IV, 3 mpk, plasma), the “time after which compound levels are below LLQ” value was determined as 2 h. In series [8] (setting [12]), this molecule gave a clearance at 24 h of 19.9 mL/min/kg and a half-life of about 24 min. Moreover, in [9], the gal-1P/protein levels is listed as ~ 50 % of control. Also, the “mouse GALK1 inhibition” value in [10] is on record as “submicromolar”. This molecule showed a half-life at 1 μM in series [11] of 47 min.

Take `CCn1cc(CNC(=O)C2=C(C)NC(Nc3nc4cccc(N)c4o3)=NC2c2ccc(C)cc2Cl)cn1` (centres unmarked) [Compound 69, 2-((7-Aminobenzo[d]oxazol-2-yl)amino)-4-(2-chloro-4-methylphenyl)-6-methyl-N-((1-ethyl-1H-pyrazol-4-yl)methyl)-1,4-dihydropyrimidine-5-carboxamide]: in series [7], the PAMPA is given as 632 10^−6 cm/s.

As for `CCn1cc(CNC(=O)C2=C(C)NC(Nc3nc4ccc(F)c(N)c4o3)=NC2c2ccc(C)cc2Cl)cn1` (centres unmarked) [Compound 70, 2-((7-Amino-6-fluorobenzo[d]oxazol-2-yl)amino)-4-(2-chloro-4-methylphenyl)-N-((1-ethyl-1H-pyrazol-4-yl)methyl)-6-methyl-1,4-dihydropyrimidine-5-carboxamide], the PAMPA in series [7] is 410 10^−6 cm/s. In [6] (6′-F vs des-fluoro 69), the “fold improvement in GALK1 inhibition over 69” value is on record as 4 fold. Also, the “mouse GALK1 inhibition” value in series [10] is recorded as “submicromolar”.

As to `CC1=C(C(=O)NCc2cnn(C)c2)[C@H](c2ccc(C)cc2Cl)N=C(Nc2nc3cccc(N)c3o2)N1` [Compound (R)-67, (R)-2-((7-Aminobenzo[d]oxazol-2-yl)amino)-4-(2-chloro-4-methylphenyl)-6-methyl-N-((1-methyl-1H-pyrazol-4-yl)methyl)-1,4-dihydropyrimidine-5-carboxamide], the PAMPA in series [7] was 661 10^−6 cm/s.

Take `CCn1cc(CNC(=O)C2=C(C)NC(Nc3nc4ccc(F)c(N)c4o3)=N[C@H]2c2ccc(C)cc2Cl)cn1` [Compound (R)-70, (R)-2-((7-Amino-6-fluorobenzo[d]oxazol-2-yl)amino)-4-(2-chloro-4-methylphenyl)-N-((1-ethyl-1H-pyrazol-4-yl)methyl)-6-methyl-1,4-dihydropyrimidine-5-carboxamide]: in series [7], the PAMPA is on record as 773 10^−6 cm/s. For the same molecule, the “fold more potent than the (S)-enantiomer” value in series [6] ((R) vs (S) enantiomer at C4) stood at 18 fold. Further, the “mouse GALK1 inhibition” value in series [10] is given as “submicromolar”.

Turning to `CCn1cc(CNC(=O)C2=C(C)NC(Nc3nc4ccc(F)c(N)c4o3)=N[C@@H]2c2ccc(C)cc2Cl)cn1` [Compound (S)-70, (S)-2-((7-Amino-6-fluorobenzo[d]oxazol-2-yl)amino)-4-(2-chloro-4-methylphenyl)-N-((1-ethyl-1H-pyrazol-4-yl)methyl)-6-methyl-1,4-dihydropyrimidine-5-carboxamide], in series [7], the PAMPA was 407 10^−6 cm/s.
